Published values collected from several papers.
Each line is one published result; the experiments were not run side by side. ≈ marks a conversion by molar mass, not a printed value.

| SMILES | target or system | assay | test system | conditions | quantity | value |
| --- | --- | --- | --- | --- | --- | --- |
| O=C(NC(=S)Nc1nccs1)c1ccco1 | Leishmania major | parasite growth, resazurin | – | promastigote | IC50 | 12.9 µM |
| Cc1cc(NC(=O)C=Cc2ccccc2)cc(-c2ccnc(N3CCC(CO)CC3)c2)c1 | HeLa | cell growth or viability, MTT | – | 5 µM | inhibition | 81.8% |
| O=C(N[C@H](CO)[C@H](O)c1ccc([N+](=O)[O-])cc1)C(Cl)Cl | Vibrio alginolyticus | microbial growth | – | 24 h | MIC | 1.25 to 2.5 µM (≈ 0.404 to 0.808 µg/mL) |
| C[C@@H]1CC[C@@H]([C@@](O)(CNCc2ccccc2)COCc2ccccc2)[C@H](OCc2ccccc2)C1 | HeLa | cell growth or viability, MTT | – | 30 µM, 72 h | inhibition | 98.2% |
| CN[C@@H]1[C@@H](O[C@H]2O[C@H](CO)[C@@H](N)[C@H](O)[C@H]2O)OC2C[C@@H](N)[C@@H](O[C@H]3[C@H](O)[C@@H](O)[C@H](N)C[C@@H]3N)OC2[C@@H]1O (stereo partly shown) | Vibrio alginolyticus | microbial growth | – | 24 h | MIC | > 40 µM |
| O=C(NC(=S)Nc1ccccc1O)c1ccco1 | Leishmania major | parasite growth, resazurin | – | promastigote | IC50 | 6.08 µM |
| C[C@@H]1CC[C@@H]([C@](C)(O)CNCc2ccc(F)cc2)[C@H](OCc2ccccc2)C1 | HeLa | cell growth or viability, MTT | – | 30 µM, 72 h | inhibition | 60.1% |
| O=C(NC(=S)Nc1cccc(O)c1)c1cccs1 | Leishmania major | parasite growth, resazurin | – | promastigote | IC50 | 0.29 µM |
| C=CC(=O)NC1CCN(c2ncc3ncnc(Nc4ccc(Oc5ccc6c(c5)ncn6C)c(C)c4)c3n2)CC1 | SNU-216 | cell growth or viability | – | – | EC50 | 10.2 nM |
| C=C(COCc1ccc(F)cc1)[C@@H]1CC[C@@H](C)C[C@H]1OCc1ccc(F)cc1 | HeLa | cell growth or viability, MTT | – | 30 µM, 72 h | inhibition | 61.5% |
| Cc1nc(NC(=S)NCc2ccco2)nc(-c2ccccc2)c1C(=O)N1CCC(C(=O)O)CC1 | Leishmania major | parasite growth, resazurin | – | promastigote | IC50 | 0.18 µM |
| CN[C@H](CC(C)C)C(=O)N[C@H]1C(=O)N[C@@H](CC(N)=O)C(=O)N[C@H]2C(=O)N[C@H]3C(=O)N[C@H](C(=O)N[C@H](C(=O)O)c4cc(O)cc(O)c4-c4cc3ccc4O)[C@H](O)c3ccc(c(Cl)c3)Oc3cc2cc(c3O[C@@H]2O[C@H](CO)[C@@H](O)[C@H](O)[C@H]2O[C@H]2C[C@](C)(N)[C@H](O)[C@H](C)O2)Oc2ccc(cc2Cl)[C@H]1O | Enterococcus faecalis | microbial growth | ATCC29212 | – | MIC | 2 µM (≈ 2.9 µg/mL) |
| COc1ccc(COC[C@@](O)(CNCc2ccccc2)[C@@H]2CC[C@@H](C)C[C@H]2OCc2ccc(OC)cc2)cc1 | HeLa | cell growth or viability, MTT | – | 10 µM, 72 h | inhibition | 93.8% |
